From publication PMC11212574 (Emerging Microbes & Infections, 2024)

Assays:
Type in all cases: cell-based
Hsp27 phosphorylation = assay: Western blot of Hsp27 phosphorylation; details: SB203580 0.25-8 µM for 2 h, then EV-A71 MOI 10 for 6 h, RD cells (Fig 1A)
How it was run: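 RD cells were pre-treated 2 h with test peptide or small-molecule test compound (0–8 µM), then infected with EV-A71 at MOI 10 for 6 h. Cells were lysed in NP-40 buffer, assayed by Bradford, and 20 μg protein was run on 12% SDS-PAGE/PVDF. Blots were probed with phospho-Ser15/78/82 Hsp27 antibodies and HRP secondaries (1 h) and read by chemiluminescence. Loading controls were GAPDH for the compound and β-actin for peptides; peptide blots were quantified by densitometry.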

[1] = system: Hsp27/hnRNP A1 relocalization; details: for redistribution of Hsp27 and hnRNP A1 in EV-A71-infected RD cells: peptide 25 μM for 2 h, then EV-A71 MOI 40 for 6 h (Fig 7C-E, S7C-E)
How it was run: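 RD cells on coverslips were pretreated 2 h with the test compound, then infected with EV-A71 at MOI 40 for 6 h. Cells were fixed in 4% paraformaldehyde for 20 min, permeabilised in 0.5% Triton X-100 for 15 min and blocked in 5% BSA for 2 h. They were stained with anti-Hsp27/anti-hnRNP A1 and Alexa Fluor 488/594 secondaries, with DAPI or Hoechst nuclei, and imaged by confocal. M1 coefficient gave overlap with nuclear stain.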

[2] = system: Hsp27 nuclear translocation / hnRNP A1 cytosol translocation; assay: Nuclear/cytosol fraction assay upon EV-A71 infection; details: 0, 2, 4, 8 µM for 2 h, then EV-A71 MOI 10 for 6 h, RD cells (Fig 1C)
How it was run: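 RD cells were pretreated 2 h with the test compound (0–8 µM), then infected with EV-A71 at MOI 10 for 6 h. Cells were PBS-washed, scraped and pelleted. Cytoplasmic extract was taken on ice as the supernatant after 16,000 xg for 5 min. Nuclear extract was the supernatant after 16,000 xg for 10 min at 4°C. Both were analysed by western blot, with Lamin B1 as nuclear and GAPDH as cytosolic control.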

EV-A71 [3] = assay: Viral RNA by RT-qPCR; details: HEK 293T cells, 8 μM SB203580 2 h before EV-A71 infection for 9 h (Fig 6C)
EV-A71 [4] = assay: Virus titration; details: RD cells, peptide 25 μM for 2 h, EV-A71 MOI 0.1 for 24 h (Fig S8G)
How it was run: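 RD cells were pretreated 2 h with the test peptide, then infected with EV-A71. Supernatants were serially diluted 10-fold and added in quintuplicate to RD cells seeded 24 h earlier. TCID50 was calculated by the Kärber method after 120 h of infection.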

RD cells = assay: CCK-8 assay; details: peptide treatment for 2 days, CCK-8 (Fig S7B)
How it was run: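 RD cells were seeded at 1 × 10^4/well and held 1 day at 5% CO2. They were then exposed to the test peptide for 2 days. CCK-8 reagent was added with medium and incubated 1 h at 37°C, and OD was read at 450 nm.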

EV-A71 VP1 = EV-A71 VP1 protein level by western blot with densitometry; details: RD cells, peptide for 2 h, EV-A71 MOI 1 for 9 h (Fig S8E)
How it was run: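 RD cells were pretreated 2 h with the test peptide, then infected with EV-A71 (SHZH98 strain). Lysis was in NP-40 buffer, with protein measured by Bradford assay. 20 μg protein was run on 12% SDS-PAGE and transferred to PVDF. HRP secondary antibodies were applied for 1 h, with chemiluminescent detection. VP1 bands were quantified by densitometry against the respective untreated control.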

Compound	Hsp27 phosphorylation level at Ser15 and Ser82 (Hsp27 phosphorylation)	nuclear Hsp27 level upon EV-A71 infection ([1]; 2 µM for 2 h, then EV-A71 MOI 40 for 6 h, RD cells (Fig 1B))	nuclear relocation of Hsp27 upon EV-A71 infection ([1]; 4 µM for 2 h, then EV-A71 MOI 40 for 6 h, RD cells (Fig 1B))	cytosol translocation of hnRNP A1 (nuclear/cytosol fraction) [2]	nuclear translocation of Hsp27 (nuclear/cytosol fraction) [2]	effect on viral RNA level in Hsp27 S78A- and Hsp27 S78D-expressing cells (EV-A71 [3])	redistribution of Hsp27 and hnRNP A1 in EV-A71-infected RD cells [1]	effect on viral titre (in words) (EV-A71 [4])	CC50 (in words) (RD cells)	effect on VP1 level (in words) (EV-A71 VP1)
C[S+]([O-])c1ccc(-c2nc(-c3ccncc3)c(-c3ccc(F)cc3)[nH]2)cc1 (stereo not drawn) [SB203580]	slightly decreased	markedly reduced nuclear Hsp27 level	further blocked to an invisible level	inhibited the cytosol translocation of hnRNP A1 in a dose-dependent manner	suppress the nuclear translocation of Hsp27 in a dose-dependent manner	no obvious effects	–	–	–	–
RKKRRQRRR-AYSRAAAAQLSS [S78-3A]	–	–	–	–	–	–	partially suppressed	only mildly decreased	high CC50	–
RKKRRQRRR-YSREANQPKPSPKRESGEE [NC]	–	–	–	–	–	–	did not affect	–	high CC50	no effect
